Laboratory results published in ChEMBL document CHEMBL3393003, “1,2,3,9b-Tetrahydro-5H-imidazo[2,1-a]isoindol-5-ones as a new class of respiratory syncytial virus (RSV) fusion inhibitors. Part 2: identification of BTA9881 as a preclinical candidate” (Bioorg Med Chem Lett, 2015).
≈ marks a conversion by molar mass, not a printed value. Blank lines part the entries; values can stand above or below the compound they belong to.

Key:
[1] = tested on: Respiratory syncytial virus; experiment: Antiviral activity against respiratory syncytial virus A2 infected in human Hep2 cells assessed as reduction in virus-induced cytopathic effect after 5 days by MTT assay; format: functional, organism-based; conditions: A2, HEp-2, 120 h
Procedure, shortened: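 HEp2 cells (1.0 × 10⁴/well) infected at low moi (RSV A2 at moi 0.01) and added to serial compound dilutions; incubated 5 days at 37 °C, 5% CO₂. CPE read by MTT (1 mg/ml) metabolism after 2 h incubation.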

[2] = tested on: Respiratory syncytial virus; experiment: Antiviral activity against respiratory syncytial virus Long infected in human Hep2 cells assessed as reduction in virus-induced cytopathic effect after 5 days by MTT assay; format: functional, organism-based; conditions: HEp-2, 120 h
[3] = tested on: Respiratory syncytial virus; experiment: Antiviral activity against respiratory syncytial virus B1 infected in human Hep2 cells assessed as reduction in virus-induced cytopathic effect after 5 days by MTT assay; format: functional, organism-based; conditions: B1, HEp-2, 120 h
[4] = Lipophilicity, log D of the compound at pH 7.4 by chromatography; format: physicochemical; conditions: buffer
Procedure, shortened: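 Effective logD measured chromatographically on an LC-ABZ column, octanol-saturated mobile phase at pH 7.4.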

[5] = Kinetic solubility in 0.01M HCl buffer at pH 2.0 by nephelometry; format: physicochemical; conditions: read-out: Kinetic_solubility
Procedure, shortened: (§1)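 Compound dissolved in DMSO and added to 0.01 M HCl (pH 2) or pH 6.5 isotonic phosphate buffer, 1% final DMSO. Solubility range determined by nephelometry.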

[6] = Kinetic solubility in isotonic phosphate buffer at pH 6.5 by nephelometry; format: physicochemical; conditions: read-out: Kinetic_solubility; procedure, shortened: as §1
[7] = Elimination half life in Sprague-Dawley rat at 2 mg/kg, iv; format: ADME, organism-based; design: dose 2 mg/kg, route intravenous; conditions: in vivo, read-out: beta t1/2 (converted)
[8] = Plasma clearance in Sprague-Dawley rat at 2 mg/kg, iv; format: ADME, organism-based; design: dose 2 mg/kg, route intravenous
[9] = Apparent volume of distribution in Sprague-Dawley rat at 2 mg/kg, iv; format: ADME, organism-based; design: dose 2 mg/kg, route intravenous; conditions: in vivo, read-out: Vz
[10] = Elimination half life in Sprague-Dawley rat at 19 mg/kg, po; format: ADME, organism-based; design: dose 19 mg/kg, route oral; conditions: in vivo, read-out: beta t1/2 (converted)
Procedure, shortened: (§2)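 Male Sprague Dawley rats, n = 2, oral dose as suspension in hydroxypropylmethylcellulose, in carboxymethylcellulose, or in 0.5% HPMC/0.5% benzyl alcohol/0.4% Tween80. Cmax (µM), T1/2 and F (%) derived from plasma levels.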

[11] = Cmax in Sprague-Dawley rat at 19 mg/kg, po; format: ADME, organism-based; design: dose 19 mg/kg, route oral; conditions: in vivo; procedure, shortened: as §2
[12] = Oral bioavailability in Sprague-Dawley rat at 19 mg/kg; format: ADME, organism-based; conditions: in vivo; procedure, shortened: as §2
[13] = tested on: Respiratory syncytial virus; experiment: Potency shift index, ratio of EC50 for respiratory syncytial virus A2 infected in human Hep2 in presence of 1.5 mg/mL Alpha-1-acid glycoprotein to EC50 for respiratory syncytial virus A2 infected in human Hep2 in absence of Alpha-1-acid glycoprotein; format: functional
[14] = Cytotoxicity against human Hep2 cells assessed as reduction in cell viability after 5 days by MTT assay; format: cell-based, HEp-2
Procedure, shortened: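 Uninfected HEp2 cells (1.0 × 10⁴/well) exposed to serial compound dilutions for 5 days at 37 °C, 5% CO₂. Viability read by MTT (1 mg/ml) metabolism after 2 h incubation.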

[15] = Drug metabolism in iv dosed Sprague-Dawley rat urine assessed as formation of pyridine N-oxides level; format: ADME, organism-based; conditions: in vivo
[16] = Drug metabolism in orally dosed Sprague-Dawley rat urine assessed as formation of pyridine N-oxides level; format: ADME, organism-based; conditions: in vivo, po
[17] = tested on: Plasma; experiment: Drug metabolism in iv dosed Sprague-Dawley rat plasma assessed as formation of pyridine N-oxides level; format: ADME, organism-based; conditions: in vivo
[18] = tested on: Plasma; experiment: Drug metabolism in orally dosed Sprague-Dawley rat plasma assessed as formation of pyridine N-oxides level; format: ADME, organism-based; conditions: in vivo, po
[19] = tested on: Respiratory syncytial virus; experiment: Resistance index, ratio of EC50 for drug resistant respiratory syncytial virus B1 expressing F protein L141F mutant to EC50 for wild type Respiratory syncytial virus B1; format: functional
[20] = tested on: Respiratory syncytial virus; experiment: Resistance index, ratio of EC50 for drug resistant respiratory syncytial virus Long expressing F protein Q494L mutant to EC50 for wild type Respiratory syncytial virus Long
[21] = tested on: Respiratory syncytial virus; experiment: Resistance index, ratio of EC50 for VP-14637 resistant respiratory syncytial virus Long expressing F protein D489Y mutant to EC50 for wild type Respiratory syncytial virus Long
[22] = Elimination half life in Sprague-Dawley rat at 1.1 mg/kg, iv; format: ADME, organism-based; design: dose 1.1 mg/kg, route intravenous; conditions: in vivo, read-out: beta t1/2 (converted)
[23] = Plasma clearance in Sprague-Dawley rat at 1.1 mg/kg, iv; format: ADME, organism-based; design: dose 1.1 mg/kg, route intravenous
[24] = Apparent volume of distribution in Sprague-Dawley rat at 1.1 mg/kg, iv; format: ADME, organism-based; design: dose 1.1 mg/kg, route intravenous; conditions: in vivo, read-out: Vz
[25] = Elimination half life in Sprague-Dawley rat at 20 mg/kg, po; format: ADME, organism-based; design: dose 20 mg/kg, route oral; conditions: in vivo, read-out: beta t1/2 (converted); procedure, shortened: as §2
[26] = Cmax in Sprague-Dawley rat at 20 mg/kg, po; format: ADME, organism-based; design: dose 20 mg/kg, route oral; conditions: in vivo; procedure, shortened: as §2
[27] = Oral bioavailability in Sprague-Dawley rat at 20 mg/kg; format: ADME, organism-based; conditions: in vivo; procedure, shortened: as §2
[28] = Elimination half life in Sprague-Dawley rat at 0.9 mg/kg, iv; format: ADME, organism-based; design: dose 0.9 mg/kg, route intravenous; conditions: in vivo, read-out: beta t1/2 (converted)
[29] = Plasma clearance in Sprague-Dawley rat at 0.9 mg/kg, iv; format: ADME, organism-based; design: dose 0.9 mg/kg, route intravenous
[30] = Apparent volume of distribution in Sprague-Dawley rat at 0.9 mg/kg, iv; format: ADME, organism-based; design: dose 0.9 mg/kg, route intravenous; conditions: in vivo, read-out: Vz

chromatographic logD [4]: 2.5 | solubility kinetic [5]: 50 µg/mL (≈ 132 µM) | solubility kinetic [6]: > 100 µg/mL | half-life [7]: 144 min | clearance [8]: 55 mL/min/kg | Vd [9]: 11 L/kg | half-life [10]: 186 min | Cmax [11]: 770 nM | bioavailability [12]: 35%
Structure (SMILES): O=C(c1ccoc1)N1CCN2C(=O)c3ccncc3[C@]12c1ccc(Cl)cc1
EC50 [1]: 10 nM | EC50 [2]: 32 nM | EC50 [3]: 85 nM

Drug metabolism [15]: metabolite_detected | Drug metabolism [16]: metabolite_detected | Drug metabolism [17]: metabolite_detected | Drug metabolism [18]: metabolite_detected
Structure (SMILES): O=C(c1ccc(F)nc1)N1CCN2C(=O)c3ccncc3C12c1ccc(Cl)cc1 (racemic)
EC50 [1]: 93 nM | Ratio EC50 [13]: 1.8 | CC50 at 120 h [14]: > 48 µM

Structure (SMILES): Cc1ccc(CCCO)c(NCc2ccc3nc(NCCCN4CCOCC4)n(Cc4nc(C)ccc4O)c3c2)c1
Ratio EC50 [19]: >3333 | Ratio EC50 [20]: 11.5 | Ratio EC50 [21]: >10000

Structure (SMILES): Cc1cc(C(=O)N2CCN3C(=O)c4ccncc4C32c2ccc(Cl)cc2)c(C)o1 (racemic)
EC50 [1]: 120 nM | Ratio EC50 [13]: 14 | CC50 at 120 h [14]: > 18 µM

chromatographic logD [4]: 2.8 | solubility kinetic [5]: 50 µg/mL (≈ 132 µM) | solubility kinetic [6]: > 100 µg/mL | half-life [22]: 144 min | clearance [23]: 79 mL/min/kg | Vd [24]: 8.7 L/kg | half-life [25]: 168 min | Cmax [26]: 440 nM | bioavailability [27]: 21%
Structure (SMILES): O=C(c1ccco1)N1CCN2C(=O)c3ccncc3C12c1ccc(Cl)cc1 (racemic)
EC50 [1]: 120 nM | Ratio EC50 [13]: 3.6 | CC50 at 120 h [14]: > 19 µM | EC50 [2]: 370 nM | EC50 [3]: 170 nM

Structure (SMILES): Cc1nnnn1N/C=C1\C=CC(=O)C(C(C2=C/C(=C/Nn3nnnc3C)C=CC2=O)c2ccc(O)cc2)=C1 (centres undefined)
Ratio EC50 [21]: >2174

Structure (SMILES): O=C(c1cccs1)N1CCN2C(=O)c3ccncc3C12c1ccc(Cl)cc1 (racemic)
EC50 [1]: 130 nM | Ratio EC50 [13]: 12 | CC50 at 120 h [14]: > 18 µM

half-life [28]: 336 min | clearance [29]: 4 mL/min/kg | Vd [30]: 1.9 L/kg | half-life [10]: 426 min | Cmax [11]: 3600 nM | bioavailability [12]: 38% | Drug metabolism [15]: metabolite_detected | Drug metabolism [16]: metabolite_detected | Drug metabolism [17]: metabolite_detected | Drug metabolism [18]: metabolite_detected
Structure (SMILES): Cn1cc(C(=O)N2CCN3C(=O)c4ccncc4C32c2ccc(Cl)cc2)c(C(F)(F)F)n1 (racemic)
EC50 [1]: 31 nM | Ratio EC50 [13]: 4.3 | CC50 at 120 h [14]: > 16 µM

Structure (SMILES): O=C(c1cccnc1)N1CCN2C(=O)c3ccncc3C12c1ccc(Cl)cc1 (racemic)
EC50 [1]: 210 nM | Ratio EC50 [13]: 2.8 | CC50 at 120 h [14]: > 51 µM
